Values belong to the compound of their own block, whether it stands above or below them.
Key:
HL-60 = assay: The compound was tested for its growth inhibitory activity against HL60 cells.; format: functional, cell-based; details: Homo sapiens
L1210 [1] = assay: The compound was tested for its growth inhibitory activity against L1210 cells; format: functional, cell-based; details: Mus musculus
CCRF S-180 = assay: The compound was tested for its growth inhibitory activity against S180 cells.; format: functional, cell-based; details: Mus musculus
Dihydrofolate reductase = biological target: T1, Dihydrofolate reductase (Mus musculus, UniProt P00375); assay: The compound was tested for its inhibitory activity against dihydrofolate reductase(DHFR) derived from L1210 cells.; format: cell-based
T1 sequence (P00375 whole entry): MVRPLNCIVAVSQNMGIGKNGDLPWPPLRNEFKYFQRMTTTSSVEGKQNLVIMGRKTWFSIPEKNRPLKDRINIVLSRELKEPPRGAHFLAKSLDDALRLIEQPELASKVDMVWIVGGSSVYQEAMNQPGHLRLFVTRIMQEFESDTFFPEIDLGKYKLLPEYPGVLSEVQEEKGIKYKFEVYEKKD

L1210 [2] = assay: Km value for its transport after influx into L1210 cells; format: functional, cell-based; details: Mus musculus
Mus musculus [3] = assay: Antitumor effect (36 mg/kg) against EO771 mammary adenocarcinoma in mice measured as average weight change on day 14.; format: functional
In short: (§1)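 Mice implanted with EO771 mammary adenocarcinoma were dosed once daily for 5 days, starting 1 day after tumor implantation, with 10 mice per group. On day 7 and day 14 the following were recorded: average body weight change in grams, toxic deaths, tumor-free animals and average tumor volume. Volume was calculated as 4/3πr³ in mm³, and T/C is treated/control volume.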

Mus musculus [4] = assay: Antitumor effect (36 mg/kg) against EO771 mammary adenocarcinoma in mice measured as Tumor free/total on day 14.; format: functional; in short: as §1
Mus musculus [5] = assay: Antitumor effect (36 mg/kg) against EO771 mammary adenocarcinoma in mice measured as Tumor free/total on day 7.; format: functional; in short: as §1
Mus musculus [6] = assay: Antitumor effect (36 mg/kg) against EO771 mammary adenocarcinoma in mice measured as T/C(treated/control) on day 14.; format: functional; in short: as §1
Mus musculus [7] = assay: Antitumor effect (36 mg/kg) against EO771 mammary adenocarcinoma in mice measured as T/C(treated/control) on day 7.; format: functional; in short: as §1
Mus musculus [8] = assay: Antitumor effect (36 mg/kg) against EO771 mammary adenocarcinoma in mice measured as Toxic deaths/total on day 14.; format: functional
In short: (§2)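 EO771 mammary adenocarcinoma implanted in mice, 10 animals per group. Dosing was once daily for 5 days, starting 1 day after tumor implantation. Toxic deaths were counted over the total on the evaluation day (day 7 or day 14), together with average weight change, tumor volume (4/3πr³, treated/control) and tumor-free animals.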

Mus musculus [9] = assay: Antitumor effect (36 mg/kg) against EO771 mammary adenocarcinoma in mice measured as toxic deaths out of 10 mice tested; format: functional; in short: as §2
Mus musculus [10] = assay: Antitumor effect (36 mg/kg) against EO771 mammary adenocarcinoma in mice measured as average weight change on day 7; format: functional; in short: as §1
L1210 [11] = assay: k value for its transport after efflux through L1210 cells; format: functional, Mus musculus
Thymidylate synthase [12] = biological target: T2, Thymidylate synthase (Lactobacillus casei, UniProt P00469); assay: The compound was tested for its inhibitory activity (IC50) against thymidylate synthase(TS) derived from Lactobacillus casei; parameters: species or system Lacticaseibacillus casei
T2 sequence (P00469 whole entry): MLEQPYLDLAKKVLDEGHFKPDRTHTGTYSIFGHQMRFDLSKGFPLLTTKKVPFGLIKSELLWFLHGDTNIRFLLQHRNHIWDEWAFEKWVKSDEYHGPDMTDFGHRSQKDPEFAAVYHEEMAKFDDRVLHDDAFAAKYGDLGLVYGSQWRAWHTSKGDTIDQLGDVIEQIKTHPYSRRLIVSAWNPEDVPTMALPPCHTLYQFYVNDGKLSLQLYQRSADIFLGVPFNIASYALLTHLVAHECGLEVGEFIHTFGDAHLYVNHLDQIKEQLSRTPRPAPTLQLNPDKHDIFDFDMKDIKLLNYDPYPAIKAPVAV

Mus musculus [13] = assay: Antitumor effect (3 mg/kg) against EO771 mammary adenocarcinoma in mice measured as Average weight change on day 14.; format: functional; in short: as §1
Mus musculus [14] = assay: Antitumor effect (3 mg/kg) against EO771 mammary adenocarcinoma in mice measured as Average weight change on day 7.; format: functional; in short: as §1
Mus musculus [15] = assay: Antitumor effect (3 mg/kg) against EO771 mammary adenocarcinoma in mice measured as toxic deaths out of 10 mice tested; format: functional; in short: as §2
Mus musculus [16] = assay: Antitumor effect (3 mg/kg) against EO771 mammary adenocarcinoma in mice measured as Tumor free/total on day 14; format: functional; in short: as §1
Mus musculus [17] = assay: Antitumor effect (3 mg/kg) against EO771 mammary adenocarcinoma in mice measured as Tumor free/total on day 7.; format: functional; in short: as §1
Mus musculus [18] = assay: Antitumor effect (3 mg/kg) against EO771 mammary adenocarcinoma in mice measured as T/C(treated/control) on day 14.; format: functional; in short: as §1
Mus musculus [19] = assay: Antitumor effect (3 mg/kg) against EO771 mammary adenocarcinoma in mice measured as T/C(treated/control) on day 7.; format: functional; in short: as §1
Mus musculus [20] = assay: Antitumor effect (3 mg/kg) against EO771 mammary adenocarcinoma in mice measured as Toxic deaths/total on day 14.; format: functional; in short: as §2
Thymidylate synthase [21] = biological target: T3, Thymidylate synthase (Homo sapiens, UniProt P04818); assay: The compound was tested for its inhibitory activity against thymidylate synthase(TS) derived from H35F/F cells.
Thymidylate synthase [22] = biological target: T3, Thymidylate synthase; assay: The compound was tested for its inhibitory activity against thymidylate synthase(TS) derived from K562 cells.; format: cell-based

T3 sequence (P04818 whole entry): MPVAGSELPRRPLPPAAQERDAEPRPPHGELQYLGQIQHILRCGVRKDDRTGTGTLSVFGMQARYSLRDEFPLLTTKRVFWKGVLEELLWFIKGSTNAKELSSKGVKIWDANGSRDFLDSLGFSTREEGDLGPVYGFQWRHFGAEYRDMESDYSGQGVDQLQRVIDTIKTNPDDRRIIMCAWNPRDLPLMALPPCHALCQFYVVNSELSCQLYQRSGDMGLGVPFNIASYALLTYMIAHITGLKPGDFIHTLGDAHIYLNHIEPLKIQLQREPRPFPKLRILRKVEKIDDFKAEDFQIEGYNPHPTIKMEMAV

IC50 (Thymidylate synthase [12]): 3900 nM
SMILES: C#CCN(Cc1cnc2nc(N)[nH]c(=O)c2n1)c1ccc(C(=O)NC(CCC(=O)O)C(=O)O)cc1 (stereo not given)

Ki (Dihydrofolate reductase): 0.00585 nM | IC50 (L1210 [1]): 0.64 nM
SMILES: C#CCN(Cc1cnc2nc(N)nc(N)c2c1)c1ccc(C(=O)NC(CCC(=O)O)C(=O)O)cc1 (stereo not given)
Km (L1210 [2]): 1.8 µM | k (L1210 [11]): 0.23 min⁻¹

IC50 (Thymidylate synthase [22]): 2400 nM
SMILES: C#CCN(Cc1ccc2nc(N)nc(O)c2n1)c1ccc(C(=O)NC(CCC(=O)O)C(=O)O)cc1 (stereo not given)

Continued, compound first:

SMILES: C#CCN(Cc1ccc2[nH]c(N)nc(=O)c2c1)c1ccc(C(=O)NC(CCC(=O)O)C(=O)O)cc1 (stereo not given)
IC50 (HL-60): 5290 nM | IC50 (L1210 [1]): 2610 nM | IC50 (CCRF S-180): 1970 nM

SMILES: C#CCN(Cc1cnc2nc(N)nc(N)c2c1C)c1ccc(C(=O)NC(CCC(=O)O)C(=O)O)cc1 (stereo not given)
Ki (Dihydrofolate reductase): 0.00687 nM | Km (L1210 [2]): 0.57 µM | IC50 (L1210 [1]): 0.13 nM | AWC (Mus musculus [3]): -0.6 g | Tumor free/total (Mus musculus [4]): 2 | Tumor free/total (Mus musculus [5]): 2 | T/C (Mus musculus [6]): 0.08 | T/C (Mus musculus [7]): 0.09 | Deaths/total (Mus musculus [8]): 0 | Toxic deaths (Mus musculus [9]): 0 | AWC (Mus musculus [10]): -1.9 g | k (L1210 [11]): 0.24 min⁻¹

SMILES: CN(Cc1cnc2nc(N)nc(N)c2n1)c1ccc(C(=O)N[C@@H](CCC(=O)O)C(=O)O)cc1 [METHOTREXATE]
Km (L1210 [2]): 4.86 µM | AWC (Mus musculus [13]): 0.8 g | AWC (Mus musculus [14]): -0.4 g | Toxic deaths (Mus musculus [15]): 0 | Tumor free/total (Mus musculus [16]): 0 | Tumor free/total (Mus musculus [17]): 0 | T/C (Mus musculus [18]): 0.79 | T/C (Mus musculus [19]): 0.74 | k (L1210 [11]): 0.21 min⁻¹ | Deaths/total (Mus musculus [20]): 0

SMILES: C#CCN(Cc1cnc2nc(N)nc(O)c2c1)c1ccc(C(=O)NC(CCC(=O)O)C(=O)O)cc1 (stereo not given)
IC50 (HL-60): 721 nM | IC50 (L1210 [1]): 1500 nM | IC50 (CCRF S-180): 2350 nM | IC50 (Thymidylate synthase [21]): 90 nM
